# The source made the active and inactive calls. The rule behind the calls is not given here.
# Legend:
# [1] = Cytotoxicity against human HuH7 cells measured after 24 hrs by CellTiter-Glo luminescent cell viability assay; type: cell-based, Huh-7
# How it was run: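 DENV2-infected Huh7 cells treated across a concentration range; cell viability read 24 h later. CC50 (50% cytotoxicity) derived by non-linear regression; mean ± SD of experimental duplicates, n ≥ 2 repeats.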
# [2] = test system: dengue virus type 2; assay: Antiviral activity against Dengue virus serotype 2 replicon harboring GVD mutant infected in HuH7 cells assessed as reduction in viral RNA translation at 10 uM measured at 6 hrs post infection by luciferase reporter gene assay relative to control; type: functional; parameters: scale not given: the % may be the effect or the level left
# How it was run: (§1)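 Huh7 cells transfected with in vitro-transcribed nonreplicative DENV2(GVD) reporter replicon RNA, then treated immediately with compound at 2 or 10 μM. Intracellular firefly luciferase activity read 6 h post-transfection as a measure of RNA translation and expressed relative to DMSO-treated samples. Mean ± SD of experimental duplicates, n = 3 repeats.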
# [3] = test system: dengue virus type 2; assay: Antiviral activity against Dengue virus serotype 2 strain New Guinea C infected in HuH7 cells assessed as reduction in log-fold change by measuring focus forming unit at 10 uM measured at 24 hrs post infection by focus forming assay relative to control; type: functional, Thailand/NGS-C/1944
# How it was run: (§2)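 DENV2-infected Huh7 cells treated with compound at 2 or 10 μM. Infectious virus secreted into culture supernatants at 24 h post-infection/treatment was titred by focus-forming assay. Result expressed as log-fold change relative to DMSO treatment.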
# [4] = test system: dengue virus type 2; assay: Antiviral activity against Dengue virus serotype 2 replicon harboring GVD mutant infected in HuH7 cells assessed as reduction in viral RNA translation at 2 uM measured at 6 hrs post infection by luciferase reporter gene assay relative to control; type: functional; parameters: scale not given: the % may be the effect or the level left; how it was run: as §1
# [5] = test system: dengue virus type 2; assay: Antiviral activity against Dengue virus serotype 2 strain New Guinea C infected in HuH7 cells assessed as reduction in log-fold change by measuring focus forming unit at 2 uM measured at 24 hrs post infection by focus forming assay relative to control; type: functional, Thailand/NGS-C/1944; how it was run: as §2
# [6] = Half life in mouse hepatic microsomes at 1 uM in presence of NADPH by LC-MS/MS method; type: ADME, Microsome; settings: liver microsomes
# How it was run: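 Compound incubated with mouse liver microsomes; half-life (T1/2, min) of the compound reported as a measure of metabolic stability.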
# [7] = test system: dengue virus type 2; assay: Antiviral activity against Dengue virus serotype 2 strain New Guinea C infected in HuH7 cells at […] to 10 uM measured at 24 hrs post infection by focus forming assay; type: functional, cell-based; settings: Thailand/NGS-C/1944
# How it was run: (§3)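 Huh7 cells infected with DENV2, then treated with compound; screened at 2 and 10 μM. Infectious virus secreted into supernatant at 24 h post-infection/treatment titrated by focus-forming assay; expressed as log-fold change relative to DMSO. IC90 (1-log10 drop in infectious progeny) from concentration range by non-linear regression; mean ± SD of experimental duplicates, n ≥ 2 repeats.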
# [8] = test system: Vero; assay: Antiviral activity against Respiratory syncytial virus A2 infected in Vero cells at 2.5 uM pretreated for 7 days followed by viral infection by crystal violet staining based plaque formation assay; type: functional, cell-based; settings: Human respiratory syncytial virus A2
# [9] = test system: Enterovirus C; assay: Antiviral activity against Polio virus Chat infected in Vero cells at 4 uM measured at 12 hrs post infection by crystal violet staining based plaque formation assay; type: functional, cell-based
# How it was run: (§4)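 Vero cells infected with poliovirus or VSV, then treated with 4 μM compound for 12 h (poliovirus) or 6 h (VSV). Infectious virus released to supernatants quantified by plaque-forming assay, plotted relative to DMSO-treated samples. Mean ± SD of experimental duplicates, n ≥ 2 repeats.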
# [10] = test system: dengue virus type 2; assay: Antiviral activity against Dengue virus serotype 2 strain New Guinea C infected in HuH7 cells measured at 24 hrs post infection by focus forming assay; type: functional; settings: Thailand/NGS-C/1944, Huh-7, 24 h
# How it was run: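 Huh7 cells infected with DENV2, then treated with a range of compound concentrations. Viral yield measured 24 h later by titration of infectious particles in supernatants; in parallel, cell viability measured. IC90 (1-log10 reduction in infectious progeny) and CC50 derived by non-linear regression. Mean ± SD of experimental duplicates, n ≥ 2 repeats.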
# [11] = test system: Kunjin virus; assay: Antiviral activity against West Nile virus Kunjin infected in HuH7 cells at 2 uM measured at 24 hrs post infection by crystal violet staining based plaque formation assay; type: functional, cell-based
# How it was run: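 Huh7 cells infected with West Nile virus, then treated with 2 μM for 24 h. Infectious virus released to supernatants quantified by plaque assay and plotted relative to DMSO-treated samples; mean ± SD of experimental duplicates, n ≥ 2 repeats.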
# [12] = test system: Vesicular stomatitis Indiana virus; assay: Antiviral activity against Vesicular stomatitis virus Indiana infected in Vero cells at 4 uM measured at 6 hrs post infection by crystal violet staining based plaque formation assay; type: functional, cell-based; how it was run: as §4
# [13] = test system: dengue virus type 2; assay: Antiviral activity against Dengue virus serotype 2 strain New Guinea C infected in HuH7 cells at < 10 uM measured at 24 hrs post infection by focus forming assay; type: functional, cell-based; settings: Thailand/NGS-C/1944; how it was run: as §3
SMILES,CC50 at 24 h [1] [µM],Activity [2] [%],Activity [3] [log10FFU/ml],Activity [4] [%],Activity [5] [log10FFU/ml],half-life at 1 µM [6] [min],Activity [7],Activity [8],Activity [9],IC90 [10] [µM],Activity [11],Activity [12],Activity [13]
C=CC(=O)Nc1cc(-n2c(=O)ccc3cnc4ccc(-c5cnn(C)c5)cc4c32)ccc1OCCNC(C)=O,99,90,4,39,1.1,,,,,,,,
C=CC(=O)N1CCc2ccc(-n3c(=O)n(C)c4cnc5ccc(-c6cnn(C)c6)cc5c43)cc21,79,99,4,94,2.5,2,,,,,,,
C=CC(=O)Nc1cc(-n2c(=O)ccc3cnc4ccc(-c5ccc(NS(C)(=O)=O)cc5)cc4c32)ccc1C,,,,,,,inactive,,,,,,
C=CC(=O)N1CCC[C@@H](n2nc(-c3ccc(Oc4ccccc4)cc3)c3c(N)ncnc32)C1,,,,,,,inactive,,,,,,
C=CC(=O)Nc1cc(-n2c(=O)ccc3cnc4ccc(N5CCOCC5)cc4c32)ccc1C,103,23,1.2,0,0.1,9,,,,,,,
C=CC(=O)Nc1cc(-n2c(=O)ccc3cnc4ccc(-c5ccc6c(c5)OCO6)cc4c32)ccc1C,46,94,4,32,2.8,2.7,,,,,,,
C=CC(=O)Nc1cc(-n2c(=O)ccc3cnc4ccc(-c5cnn(C)c5)cc4c32)ccc1F,105,99,4,97,4,4.5,,,,,,,
C=CC(=O)Nc1cc(-n2c(=O)ccc3ccc4ccc(-c5ccc6ccncc6c5)cc4c32)ccc1C,75,94,4,82,1.9,9,,,,,,,
Cc1c(NC(=O)c2ccc(C(C)(C)C)cc2)cccc1-c1cn(C)c(=O)c(Nc2ccc(C(=O)N3CCOCC3)cc2)n1,,,,,,,inactive,,,,,,
C=CC(=O)N1CCc2ccc(-n3c(=O)ccc4cnc5ccc(-c6ccc(S(=O)(=O)NC(C)(C)C)cc6)cc5c43)cc21,13,100,1.9,81,0,2.3,,,,,,,
C=CC(=O)Nc1cc(-n2c(=O)ccc3cnc4ccc(-c5cnn(C)c5)cc4c32)ccc1C,> 160,34,4,40,1,4.1,,,,,,,
C=CC(=O)Nc1cc(-n2c(=O)ccc3cnc4ccc(-c5cnc6ccccc6c5)cc4c32)ccc1C,> 160,95,4,82,2.7,1.3,,,,,,,
C=CC(=O)Nc1cc(-n2c(=O)ccc3cnc4ccc(-c5ccc(N)nc5)cc4c32)ccc1C,75,75,4,44,0.8,6.4,,,,,,,
C=CC(=O)N1CCc2ccc(-n3c(=O)ccc4cnc5ccc(-c6cnn(C)c6)cc5c43)cc21,67 to 68,98,4,94,4,1.2,,Active,Active,0.343,Active,Active,
C=CC(=O)N1CCc2ccc(N3C(=O)NCc4cnc5ccc(-c6cnn(C)c6)cc5c43)cc21,68,53,0.8,49,0.1,2,,,,,,,
C=CC(=O)Nc1cc(-n2c3c(ccc2=O)CCc2ccc(-c4cnn(C)c4)cc2-3)ccc1C,> 160,60,1,49,0.5,,,,,,,,
C=CC(=O)Nc1cc(-n2c(=O)ccc3ccc4ccc(-c5cnn(C)c5)cc4c32)ccc1C,> 160,95,4,76,4,4,,,,,,,
C=CC(=O)Nc1cc(-n2c3c(ccc2=O)CCc2ccc(-c4ccc5ccncc5c4)cc2-3)ccc1C,> 160,88,0.1,77,0.5,,,,,,,,
C=CC(=O)Nc1cc(-n2c(=O)ccc3cnc4ccc(-c5cnn(C)c5)cc4c32)ccc1C(=O)N(C)C,83,93,4,4,2,,,,,,,,
C=CC(=O)Nc1cc(-n2c(=O)ccc3cnc4ccc(-c5cn[nH]c5)cc4c32)ccc1C,77,76,4,29,0.8,6.5,,,,,,,
C=CC(=O)N1CCc2ccc(-n3c(=O)n(C)c4cnc5ccc(-c6ccc7ccncc7c6)cc5c43)cc21,126,98,4,77,2,2,,,,,,,
CCC(=O)N1CCc2ccc(-n3c(=O)ccc4cnc5ccc(-c6cnn(C)c6)cc5c43)cc21,,,,,,,,,,,,,inactive
C=CC(=O)Nc1cc(-n2c(=O)ccc3ccc4ccc(-c5cn[nH]c5)cc4c32)ccc1C,29,79,4,39,2,4,,,,,,,
Cc1ccc(-n2c(=O)ccc3ccc4ccc(-c5ccc6ccncc6c5)cc4c32)cc1NC(=O)/C=C/CN(C)C,21,66,4,17,3.3,6.3,,,,,,,
C=CC(=O)Nc1cc(-n2c(=O)ccc3cnc4ccc(-c5cnn(C)c5)cc4c32)ccc1C(=O)O,> 160,19,0,3,0,,,,,,,,
C=CC(=O)Nc1cc(-n2c(=O)ccc3cnc4ccc(Nc5cnn(C)c5)cc4c32)ccc1C,107,24,0.4,23,0,7.9,,,,,,,
C=CC(=O)Nc1cc(-n2c(=O)ccc3cnc4ccc(N5CCN(c6ccccc6)CC5)cc4c32)ccc1C,44,2,0,0,0.1,5,,,,,,,

# Source: ChEMBL document CHEMBL4041550, “Structure-Activity Relationship Study of QL47: A Broad-Spectrum Antiviral Agent” (ACS Med Chem Lett, 2017)
